# From PubChem
# Hck Nef HTS – inhibitors of Nef-activated human Hck kinase, primary screen, biochemical, Z-Lyte FRET, 384-well, Hck-YEEI. Recombinant Hck-YEEI plus Nef, Z-Lyte FRET kinase assay. inhibition, % at 20 µM. hit rate 0.68% among 220,000;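 active = Hck-Nef kinase inhibition above about 50%, limit read from the data; inactive = inhibition below that limit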;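 also: 0% = DMSO with Hck plus Nef and 100% = Hck alone without Nef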
# Target sequence (P08631 whole entry, looked up): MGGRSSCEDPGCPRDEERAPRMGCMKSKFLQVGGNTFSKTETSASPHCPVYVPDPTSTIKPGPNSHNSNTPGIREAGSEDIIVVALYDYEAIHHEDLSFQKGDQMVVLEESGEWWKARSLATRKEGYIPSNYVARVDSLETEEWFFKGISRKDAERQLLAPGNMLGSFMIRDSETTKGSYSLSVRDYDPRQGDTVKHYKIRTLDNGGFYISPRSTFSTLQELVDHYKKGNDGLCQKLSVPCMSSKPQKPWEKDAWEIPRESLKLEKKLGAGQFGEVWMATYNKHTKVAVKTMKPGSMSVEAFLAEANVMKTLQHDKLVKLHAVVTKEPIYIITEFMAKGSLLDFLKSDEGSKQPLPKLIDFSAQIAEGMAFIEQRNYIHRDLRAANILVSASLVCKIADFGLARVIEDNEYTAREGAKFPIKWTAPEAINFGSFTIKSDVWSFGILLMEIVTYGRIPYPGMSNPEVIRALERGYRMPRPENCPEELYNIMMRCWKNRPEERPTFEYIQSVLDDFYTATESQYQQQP
# RanGTP-Impb inh – inhibitors of RanGTP-importin-beta interaction, primary screen, biochemical, FRET, CFP-Ran, YFP-importin-beta, homogeneous; inhibition, % (no concentration beside the values); hit rate 1.1% among 300,000; Ran GTPase (GTP-bound) - importin-beta complex; cell-free CFP-Ran/YFP-importin-beta FRET ratio;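 active = more than half of the replicate wells show a fall in the fluorescence ratio signal beyond about 16%, limit read from the data, passing the limit was not always enough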;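 also: 0% = DMSO wells and 100% = Ran loaded with GDP instead of GTP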
# Runt-SMMHC FRET – inhibitors of RUNX1 Runt–CBFb-SMMHC binding, primary screen, biochemical, FRET, Cerulean-Runt, Venus-CBFb-SMMHC, uHTS | Cerulean-Runt/Venus-CBFb-SMMHC FRET ratio 530/480, 1 h | AID 1434, 2008 | Runt-related transcription factor 1 (Homo sapiens) + Core-binding factor subunit beta … | hit rate 0.74% among 220,000 | inhibition, % at 20 µM;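 active = mean inhibition across duplicate retests at 20 µM reaching about 50%, limit read from the data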;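 also: 0% = DMSO wells and 100% = wells with excess untagged CBFb-SMMHC; inhibitors lower the FRET ratio by blocking Runt binding to CBFb-SMMHC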
# Runt-CBFb FRET – inhibitors of RUNX1 Runt–CBFb binding, primary screen, biochemical, FRET, Cerulean-Runt, Venus-CBFb, uHTS; hit rate 0.46% among 220,000; Cerulean-Runt/Venus-CBFb FRET ratio 530/480, 1 h; inhibition, % at 20 µM; AID 1496, 2009; Runt-related transcription factor 1 (Homo sapiens) + Core-binding factor subunit beta …;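 active = inhibition over about 50% at 20 µM in the single-dose screen, limit read from the data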;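 also: 0% = DMSO wells and 100% = excess unlabeled CBFb competitor control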
#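 Buffer or medium: Tris pH 7.5 buffer with BSA. Assay system: Cerulean-labeled Runt domain protein. Amount: each fluorescent fusion protein 100 nM. Read-out basis: loss of energy transfer signal. Incubation: 1 h compound exposure, room temperature. Probe or stimulus: Venus-CBFb binding partner, 100 nM. Detection: FRET, excitation 422 nm, emission at 530 and 480 nm.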
# * marks the source's active call; other numbers are inactive results; / = no result shown. Most compounds without a hit are left out; they make up all but 1.7% or so of the library.
SMILES,Hck Nef HTS,RanGTP-Impb inh,Runt-SMMHC FRET,Runt-CBFb FRET
COc1ccc(C(C)C)cc1S(=O)(=O)n1ccnc1C,-0.7,-6.1,-1.7,-2.4
S=C(NCc1ccco1)N1CCOCC1,17.6,22.0*,-7.7,27.0
Nc1c(C(=O)NCc2ccco2)c2nc3ccccc3nc2n1CCc1ccccc1,43.7,55.6*,76.0*,38.1
CN1CC=C2C(C#N)=C(N)C(C#N)(C#N)C(Cc3ccccc3)C2C1 (centres undefined),12.6,99.6*,77.6*,109.8*
CCOC(=O)c1c2ccc(OCC(=O)N/N=C/c3ccc(Cl)cc3)cc2n2ccccc12,13.4,41.2*,-61.7,/
Cc1ccc(-c2nnnn2-c2ccccc2C(=O)O)cc1,/,0.3,/,/
CCCCn1c2nc3ccccc3nc2c2c(=N)oc(C)nc21,/,/,78.9*,45.8
N#Cc1c(Nc2ccccc2)sc(C(=O)c2ccccc2)c1N,-0.5,1.4,-0.8,1.1
CCNC(=O)/C(C#N)=C/c1c(N2CCN(C)CC2)nc2c(C)cccn2c1=O,/,-55.8,/,/
O=C(CSCc1ccccc1)NNC(=S)Nc1cccc(Cl)c1Cl,1.0,-0.3,1.5,2.0
Cc1ccc(Nc2nc(CSc3n[nH]c(N)n3)cs2)cc1,-11.9,2.4,-0.5,9.2
Cc1c(CC(=O)NCCCC(=O)O)c(=O)oc2cc3c(cc12)CCC(C)(C)O3,/,-0.7,/,/
O=C(N/N=C/c1sc(=O)[nH]c1-[n+]1ccc2ccccc2c1)c1ccccc1[O-],/,24.1*,/,/
COC(=O)C1=CN(c2ccc(Cl)cc2)C=C(C(=O)OC)C1c1ccc([N+](=O)[O-])cc1,/,-3.9,/,/
COc1ccc(N2CSC3=C(C#N)C(c4ccc(OC)c(OC)c4)CC(=O)N3C2)c(OC)c1 (centres undefined),0.3,3.2,31.3,23.0
CC(C)(C)C(=O)Nc1nc2c(s1)COc1ccccc1-2,13.7,3.3,0.3,-0.1
O=C(NNC1CC(=O)N(c2ccc3c(c2)OCCO3)C1=O)c1ccc(Cl)cc1 (centres undefined),-5.3,0.2,-1.7,/
O=C(O)CCC(=O)NNc1nc(-c2ccccc2)c2cc(Cl)ccc2n1,/,4.4,/,/
Nc1nc2nc(-c3cccs3)cc(C(F)(F)F)n2n1,110.0*,62.3*,91.1*,66.0*
Cc1ccc(OCC(=O)NCCCNC(=O)c2ccccn2)cc1C,/,-1.1,/,/
COc1ccc(CN2CCN(c3ccccc3OC)CC2)cc1OC,/,-0.4,/,/
COCCN(C(=O)CNC(=O)c1ccco1)C(C(=O)NC1CCCCC1)c1cccs1 (centres undefined),11.5,3.9,0.7,-0.9
Cc1cccn2c(=O)c(/C=C(\C#N)C(=O)NC3CCS(=O)(=O)C3)c(N3CCC(C)CC3)nc12 (centres undefined),39.0,84.5*,63.1*,19.2
CCCCNC(=O)CCC(=O)Nc1ccc2nc(N3CCCCC3)cc(C)c2c1,69.1*,3.6,3.5,0.0
COc1ccc2c(c1O)-c1ccccc1CCN(C)C2,5.1,1.8,2.3,2.5
SMILES,Hck Nef HTS,RanGTP-Impb inh,Runt-SMMHC FRET,Runt-CBFb FRET
C=C(C)CSc1cc(C)c(C#N)c2nc3ccccc3n12,7.5,56.0*,37.2,12.3
O=C(Nc1nc2c(s1)CN(Cc1ccccc1)CC2)C1CCCC1,27.9,-4.6,118.4*,52.6*
C=C(C)Cc1c(C)c(C#N)c2nc3ccccc3n2c1N1CCCCC1,0.8,28.8*,32.5,14.2
CC(C)COc1ccc(/C=C2/Sc3ccccc3C2=O)cc1,-0.4,43.1*,-33.8,-12.5
CN1CCc2nc(NC(=O)c3cccc(OC(F)F)c3)sc2C1,7.9,19.2*,68.6*,23.2
O=C(NCCc1ccccc1)c1ccc2nc(-c3ccco3)c(-c3ccco3)nc2c1,15.2,39.3*,-44.8,2.0
COc1cc(NC(=O)c2cc(-c3ccc(C)cc3)on2)cc(OC)c1OC,/,1.7,/,/
